Active and inactive are the calls of the source.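 Rule for the calls, unless noted: active = growth inhibition above 25% in both replicates, a cutoff set 3 SD above the mean; inconclusive = above 25% in only one replicate; inactive = the rest.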
experiment: S. cerevisiae growth inhibition in permissive medium (OD615), pilot counter-assay for S. cerevisiae lifespan shortening project, permissive growth control (AID 705); details: OD615, 24 h, at 10 µM, active compounds read high
Method in brief: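 System – S. cerevisiae with engineered DeaD lifespan system · Buffer or medium – SC raffinose/galactose permissive medium · Schedule – cells pre-grown 4 h, then 24 h compound exposure, 30 °C humidified · Technique – culture turbidity as optical density at 615 nm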

| SMILES | growth inhibition |
| --- | --- |
| Cn1cc(SCC(=O)NCC2CCCO2)c2ccccc21 (stereo not given) | -3.53% (inactive) |
| Cc1nnc(Sc2nc3c(c(=O)[nH]c(=O)n3C)n2Cc2ccccc2)s1 | -11.6% (inactive) |
| O=C1CCCCCN1Cc1nnc(SCc2nc3ccccc3s2)n1-c1ccccn1 | -3.83% (inactive) |
| CCCCC(CC)C(=O)NCCCN1CCN(CCCNC(=O)C(CC)CCCC)CC1 (stereo not given) | -6.17% (inactive) |
| c1csc(Cc2nc(-c3ccc(-n4cccc4)cc3)no2)c1 | -6.69% (inactive) |
| COCCNC(=O)c1cc(-c2ccc(Cl)c(Cl)c2)on1 | -2.25% (inactive) |
| COc1ccc(-c2nn(-c3ccccc3)cc2C(=O)O)cc1 | -8.52% (inactive) |
| Cc1cc(NC(=O)Nc2cccc3ccccc23)no1 | -3.55% (inactive) |
| O=C(c1ccc2snnc2c1)N1CCCC1 | -11.3% (inactive) |
| COc1ccccc1NC(=O)c1cccc(S(=O)(=O)N2CCOCC2)c1 | 7.87% (inactive) |
| COc1ccc(-n2c(Cn3c(=O)sc4ccccc43)nnc2SCC(=O)N2CCOCC2)cc1 | -0.33% (inactive) |
| O=C(c1cc(-c2cccc(O)c2)on1)N1CCCCC1 | 0.145% (inactive) |
| Cc1ccc(S(=O)(=O)N(C)Cc2nc(-c3ccc(Br)cc3)no2)cc1 | -3.27% (inactive) |
| O=C(NCc1ccccc1)c1ccc2c(c1)OCCO2 | 3.26% (inactive) |
| CCOC(=O)CSc1nnc(Cn2c(=O)sc3ccccc32)n1-c1ccccc1C | -8.34% (inactive) |
| CCOC(=O)c1sc2nc(NC(=O)C3CC3)sc2c1C | -0.51% (inactive) |
| O=C(CCCOc1ccccc1)Nc1cccc(C(=O)O)c1 | -0.54% (inactive) |
| CN(C)CCNC(=O)c1ccc(CS(=O)(=O)c2c(Cl)cccc2Cl)o1 | -2.3% (inactive) |
| CCOC(=O)CC1C(=O)NCCN1Cc1cccc(C(F)(F)F)c1 (stereo not given) | -4.03% (inactive) |
| CC(=O)c1cccc(NC(=O)c2cc3ccccn3n2)c1 | -5.62% (inactive) |

| SMILES | growth inhibition |
| --- | --- |
| Cc1ccc2c(c1)NCC(C(=O)NCc1ccccc1)O2 (stereo not given) | -10.4% (inactive) |
| CCOC(=O)NCc1ccc(CNC(=O)OCC)cc1 | -9.67% (inactive) |
| CC1=C(C#N)C(c2cccnc2)C2=C(CC(C)(C)CC2=O)N1 (stereo not given) | 1.49% (inactive) |
| CCN1CCN(CCCNC(=O)Cn2cc3c(n2)CCCC3)CC1 | -5.34% (inactive) |
| CC12CN3CC(C)(CN(C1)C3c1ccc3ccccc3c1O)C2=O (stereo not given) | -10.8% (inactive) |
| CCOC(=O)NC(C(F)(F)F)(C(F)(F)F)P(=O)(c1ccccc1)c1ccccc1 | -6.98% (inactive) |
| O=C(Cn1cc2c(n1)CCCCC2)NCCN1CCOCC1 | 7.15% (inactive) |
| O=C(COC(=O)c1ccc(S(=O)(=O)NCc2ccco2)cc1)Nc1ccccc1OC(F)F | -8.88% (inactive) |
| COc1ccc(-c2nnc(SCC(=O)NC(C)c3ccccc3)o2)cc1OC (stereo not given) | -1.92% (inactive) |
| C=CCSc1nc2ccccc2c(=O)[nH]1 | -16.1% (inactive) |
| COCc1cc(C)nc2sc3c(=O)n(Cc4ccco4)nnc3c12 | -8.08% (inactive) |
| Cc1ccc(S(=O)(=O)N(C)CCCC(=O)N2CCOCC2)cc1 | -17.3% (inactive) |
| COc1cccc(-n2nnc3c(=O)n(C/C=C/c4ccccc4)cnc32)c1 | -5.38% (inactive) |
| CCOc1cc(C(=O)Nc2nnc(C)s2)cc(OCC)c1OCC | -0.31% (inactive) |
| CCC(C)NC(=O)C1CCN(C(=O)c2ccccc2)CC1 (stereo not given) | -3.49% (inactive) |
| CC(C)c1nnc(NC(=O)c2ccc(S(=O)(=O)N3CCOCC3)cc2)s1 | -15% (inactive) |
| CCOC(=O)c1ccccc1N1C(=O)CSC1=S | -22.3% (inactive) |
| COC(=O)C1=C(C)NC(=O)CC1c1cc2c(cc1Br)OCO2 (stereo not given) | 4.83% (inactive) |
| Cc1ccc(C)c(N2CCN(C(=O)CCc3nc4ccccc4[nH]3)CC2)c1 | 6.2% (inactive) |
| CCN1CCN(CC(=O)Nc2ccc3c(c2)OCO3)C(=O)C1=O | -18.6% (inactive) |

experiment: S. cerevisiae growth inhibition in restrictive medium, OD615, pilot screen, restrictive growth control, yeast lifespan reduction project (AID 706;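 active = growth inhibition above a set limit, 3 SD over mean compound inhibition, in both replicates, cut at about 43% in these data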;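 note: modified DeaD lifespan yeast strain shifted to restrictive glucose medium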); details: OD615, 48 h, at 10 µM, active compounds read high
Method in brief: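 Material: engineered S. cerevisiae DeaD strain / Medium: glucose-based CSMM-D restrictive medium / Compound: single dose of 10 µM compound final, 0.25% DMSO / Timing: 4 h pre-incubation, 48 h exposure at 30 °C / Technique: OD615 absorbance reading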

| SMILES | growth inhibition |
| --- | --- |
| Cn1cc(SCC(=O)NCC2CCCO2)c2ccccc21 (stereo not given) | 2.04% (inactive) |
| Cc1nnc(Sc2nc3c(c(=O)[nH]c(=O)n3C)n2Cc2ccccc2)s1 | -12.4% (inactive) |
| O=C1CCCCCN1Cc1nnc(SCc2nc3ccccc3s2)n1-c1ccccn1 | 19.8% (inactive) |
| CCCCC(CC)C(=O)NCCCN1CCN(CCCNC(=O)C(CC)CCCC)CC1 (stereo not given) | 2.97% (inactive) |
| c1csc(Cc2nc(-c3ccc(-n4cccc4)cc3)no2)c1 | -14.7% (inactive) |
| COCCNC(=O)c1cc(-c2ccc(Cl)c(Cl)c2)on1 | -1.81% (inactive) |
| COc1ccc(-c2nn(-c3ccccc3)cc2C(=O)O)cc1 | 1.15% (inactive) |
| Cc1cc(NC(=O)Nc2cccc3ccccc23)no1 | 1.52% (inactive) |
| O=C(c1ccc2snnc2c1)N1CCCC1 | -4.86% (inactive) |
| COc1ccccc1NC(=O)c1cccc(S(=O)(=O)N2CCOCC2)c1 | 0.14% (inactive) |
| COc1ccc(-n2c(Cn3c(=O)sc4ccccc43)nnc2SCC(=O)N2CCOCC2)cc1 | 7.95% (inactive) |
| O=C(c1cc(-c2cccc(O)c2)on1)N1CCCCC1 | 10.4% (inactive) |
| Cc1ccc(S(=O)(=O)N(C)Cc2nc(-c3ccc(Br)cc3)no2)cc1 | -0.88% (inactive) |
| O=C(NCc1ccccc1)c1ccc2c(c1)OCCO2 | 5.53% (inactive) |
| CCOC(=O)CSc1nnc(Cn2c(=O)sc3ccccc32)n1-c1ccccc1C | -6.71% (inactive) |
| CCOC(=O)c1sc2nc(NC(=O)C3CC3)sc2c1C | -2.08% (inactive) |
| O=C(CCCOc1ccccc1)Nc1cccc(C(=O)O)c1 | 3.65% (inactive) |
| CN(C)CCNC(=O)c1ccc(CS(=O)(=O)c2c(Cl)cccc2Cl)o1 | -9.77% (inactive) |
| CCOC(=O)CC1C(=O)NCCN1Cc1cccc(C(F)(F)F)c1 (stereo not given) | -3.95% (inactive) |
| CC(=O)c1cccc(NC(=O)c2cc3ccccn3n2)c1 | 4.32% (inactive) |

| SMILES | growth inhibition |
| --- | --- |
| Cc1ccc2c(c1)NCC(C(=O)NCc1ccccc1)O2 (stereo not given) | 2.51% (inactive) |
| CCOC(=O)NCc1ccc(CNC(=O)OCC)cc1 | 4.35% (inactive) |
| CC1=C(C#N)C(c2cccnc2)C2=C(CC(C)(C)CC2=O)N1 (stereo not given) | -0.735% (inactive) |
| CCN1CCN(CCCNC(=O)Cn2cc3c(n2)CCCC3)CC1 | 0.355% (inactive) |
| CC12CN3CC(C)(CN(C1)C3c1ccc3ccccc3c1O)C2=O (stereo not given) | -19.3% (inactive) |
| CCOC(=O)NC(C(F)(F)F)(C(F)(F)F)P(=O)(c1ccccc1)c1ccccc1 | 4.49% (inactive) |
| O=C(Cn1cc2c(n1)CCCCC2)NCCN1CCOCC1 | 10.1% (inactive) |
| O=C(COC(=O)c1ccc(S(=O)(=O)NCc2ccco2)cc1)Nc1ccccc1OC(F)F | -12.5% (inactive) |
| COc1ccc(-c2nnc(SCC(=O)NC(C)c3ccccc3)o2)cc1OC (stereo not given) | -14.2% (inactive) |
| C=CCSc1nc2ccccc2c(=O)[nH]1 | -8.26% (inactive) |
| COCc1cc(C)nc2sc3c(=O)n(Cc4ccco4)nnc3c12 | -13.3% (inactive) |
| Cc1ccc(S(=O)(=O)N(C)CCCC(=O)N2CCOCC2)cc1 | -6.47% (inactive) |
| COc1cccc(-n2nnc3c(=O)n(C/C=C/c4ccccc4)cnc32)c1 | -7.15% (inactive) |
| CCOc1cc(C(=O)Nc2nnc(C)s2)cc(OCC)c1OCC | 0.555% (inactive) |
| CCC(C)NC(=O)C1CCN(C(=O)c2ccccc2)CC1 (stereo not given) | -5.37% (inactive) |
| CC(C)c1nnc(NC(=O)c2ccc(S(=O)(=O)N3CCOCC3)cc2)s1 | -24.1% (inactive) |
| CCOC(=O)c1ccccc1N1C(=O)CSC1=S | -19.6% (inactive) |
| COC(=O)C1=C(C)NC(=O)CC1c1cc2c(cc1Br)OCO2 (stereo not given) | 7.57% (inactive) |
| Cc1ccc(C)c(N2CCN(C(=O)CCc3nc4ccccc4[nH]3)CC2)c1 | 7.36% (inactive) |
| CCN1CCN(CC(=O)Nc2ccc3c(c2)OCO3)C(=O)C1=O | -4.2% (inactive) |

Source: PubChem BioAssay
